# Assay results from ChEMBL document CHEMBL5042491, “Identification of Small Molecule Inhibitors of RNase L by Fragment-Based Drug Discovery” (J Med Chem, 2022).
# Activity calls are given as the source filed them. No cut-off for these calls is given here.
# Experiments:
# Sus scrofa [1] = species on record: Sus scrofa; experiment: Inhibition of recombinant full length P-RNAase L (1 to 743 residues) expressed in Escherichia coli BL21 (DE3) using 5'-FAM-UAA-UCA-AAU-UCU-UAU-UUG-CCC-CAU-UUU-UUU-GGU-UUA-BHQ-1-3' as substrate incubated for 60 min by FRET assay
# Method in brief: (§1)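 FRET cleavage assay. Recombinant RNase L (10 nM human or 2.5 nM porcine, final) was preincubated 10 min on ice with graded compound in 25 mM Tris pH 7.4, 100 mM KCl, 10 mM MgCl2, 2.5 mM DTT and 0.5 nM 2-5A. FAM/BHQ1 RNA probe was added and the mix held 1 h at room temperature. Read at ex 480/em 535 nm; triplicates; IC50 from dose-response.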
# [2] = target: T1, 2-5A-dependent ribonuclease (Homo sapiens) (UniProt Q05823); experiment: Inhibition of recombinant full length H-RNAase L (1 to 741 residues) expressed in Escherichia coli BL21 (DE3) using 5'-FAM-UAA-UCA-AAU-UCU-UAU-UUG-CCC-CAU-UUU-UUU-GGU-UUA-BHQ-1-3' as substrate incubated for 60 min by FRET assay; method in brief: as §1
# T1 sequence (whole entry): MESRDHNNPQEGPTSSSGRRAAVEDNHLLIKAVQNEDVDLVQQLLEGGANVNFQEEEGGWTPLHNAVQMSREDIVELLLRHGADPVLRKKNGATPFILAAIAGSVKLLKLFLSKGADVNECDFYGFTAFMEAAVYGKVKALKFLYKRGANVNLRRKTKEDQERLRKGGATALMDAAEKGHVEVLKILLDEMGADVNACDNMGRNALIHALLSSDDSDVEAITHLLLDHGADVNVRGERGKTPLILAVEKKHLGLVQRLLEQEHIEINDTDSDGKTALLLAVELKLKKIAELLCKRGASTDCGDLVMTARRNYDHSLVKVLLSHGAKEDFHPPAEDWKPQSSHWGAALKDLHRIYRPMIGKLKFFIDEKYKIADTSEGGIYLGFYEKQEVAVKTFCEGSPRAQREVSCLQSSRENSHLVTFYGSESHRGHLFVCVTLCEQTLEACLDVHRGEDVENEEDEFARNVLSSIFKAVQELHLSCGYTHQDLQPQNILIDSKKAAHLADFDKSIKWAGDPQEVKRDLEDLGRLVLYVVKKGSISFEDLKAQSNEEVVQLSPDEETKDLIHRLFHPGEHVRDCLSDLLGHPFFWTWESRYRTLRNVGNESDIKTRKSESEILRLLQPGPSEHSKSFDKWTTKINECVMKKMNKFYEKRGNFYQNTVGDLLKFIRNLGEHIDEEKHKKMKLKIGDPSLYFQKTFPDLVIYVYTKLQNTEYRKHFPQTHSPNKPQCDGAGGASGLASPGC
# [3] = target: T2, 2-5A-dependent ribonuclease (Homo sapiens, UniProt Q05823); experiment: Inhibition of recombinant full length H-RNAase L (1 to 741 residues) expressed in Escherichia coli BL21 (DE3) assessed as inhibition rate in presence of 2-5A and ATP/MgCl2 by STD-NMR spectroscopy
# T2 sequence (Q05823 whole entry): T1 sequence (whole entry)
# Sus scrofa [4] = species on record: Sus scrofa; experiment: (§2) Inhibition of recombinant full length P-RNAase L (1 to 743 residues)expressed in Escherichia coli BL21 (DE3) assessed as inhibition rate in presence of 2-5A AND ATP/MgCl2 by STD-NMR spectroscopy; conditions: time 60.0 min
# [5] = Inhibition of full length P-RNAase L expressed in Escherichia coli BL21 (DE3) assessed as inhibition rate incubated for 15 min in presence of 5 nM 2-5A for 15 mins by Coomassie staining based SDS-PAGE analysis; set-up: species or system Sus scrofa
# [6] = target: T2, 2-5A-dependent ribonuclease; experiment: Inhibition of full length H-RNAase L expressed in Escherichia coli BL21 (DE3) assessed as inhibition rate incubated for 15 min in presence of 5 nM 2-5A for 15 mins by Coomassie staining based SDS-PAGE analysis
# [7] = target: T1, 2-5A-dependent ribonuclease (Homo sapiens); experiment: Inhibition of RNAase L in human A549 cells assessed as rRNA cleavage pretreated at 30 uM for 4 hrs followed by treated with 20 uM 2-5A by […] analysis; type: cell-based
# Method in brief: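 A549 cells were grown 16 h in RPMI with 10% FBS, then given inhibitor at 3, 10, 30 or 100 μM in fresh medium for 4 h. Trimeric 2-5A (20 μM) was then transfected with lipofectamine 2000 with inhibitor still present, for 2 h more. rRNA cleavage was read from total RNA on Bioanalyzer chips. NP40 lysates were western-blotted for RNase L and beta-actin.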
# [8] = Inhibition of wild type P-RNAase L expressed in Escherichia coli BL21 (DE3) assessed as inhibition rate; set-up: species or system Sus scrofa
# [9] = Inhibition of P-RNAase L R353E mutant expressed in Escherichia coli BL21 (DE3) assessed as inhibition rate; set-up: species or system Sus scrofa
# [10] = Inhibition of P-RNAase L K164E mutant expressed in Escherichia coli BL21 (DE3) assessed as inhibition rate; set-up: species or system Sus scrofa
# [11] = Inhibition of full length P-RNAase L expressed in Escherichia coli BL21 (DE3) assessed as inhibition rate incubated for 15 min in presence of 20 nM 2-5A for 15 mins by Coomassie staining based SDS-PAGE analysis; set-up: species or system Sus scrofa
# [12] = Inhibition of full length P-RNAase L expressed in Escherichia coli BL21 (DE3) assessed as inhibition rate incubated for 15 min in presence of 1 nM 2-5A for 15 mins by Coomassie staining based SDS-PAGE analysis; set-up: species or system Sus scrofa
# [13] = target: T2, 2-5A-dependent ribonuclease; experiment: Inhibition of full length H-RNAase L expressed in Escherichia coli BL21 (DE3) assessed as inhibition rate incubated for 15 min in presence of 1 nM 2-5A for 15 mins by Coomassie staining based SDS-PAGE analysis
# Sus scrofa [14] = species on record: Sus scrofa; experiment: Suppression of 2-5A-induced full length P-RNase L oligomerization in presence of upto 2 uM 2-5A at 40 uM by SDS-PAGE analysis
# Method in brief: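 Full-length porcine RNase L (0.8 μM) with 5 mM MgCl2 was held 15 min on ice with or without inhibitor, then 15 min on ice with 2-5A. It was cross-linked with dimethyl suberimidate in triethanolamine (pH 8.5) for 1 h at room temperature. Samples were boiled in SDS loading buffer, run on 4-12% SDS-PAGE and stained with Coomassie.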
# [15] = target: T2, 2-5A-dependent ribonuclease; experiment: Inhibition of full length H-RNAase L expressed in Escherichia coli BL21 (DE3) assessed as inhibition rate incubated for 15 min in presence of 20 nM 2-5A for 15 mins by Coomassie staining based SDS-PAGE analysis
# [16] = as §2; set-up: species or system Sus scrofa
compound,measurement,setting,value
C[S+]([O-])c1sc(Cl)c2c1C(=O)CCC2 (stereo not drawn),inhibition,Sus scrofa [1],Active
same,inhibition,[2],Active
Cc1cc(C(=O)O)cc(Cl)n1,inhibition,Sus scrofa [1],Active
same,inhibition,[2],Active
O=C(O)c1ccc(Cl)nc1Cl,inhibition,Sus scrofa [1],Active
same,inhibition,[2],Active
Oc1ccc(Sc2ccc(O)cc2)cc1,inhibition,Sus scrofa [1],Active
same,inhibition,[2],Active
CCCCOC(=O)c1ccc(O)cc1 [BUTYLPARABEN],IC50,[3],2400 µM
same,inhibition,[2],Active
same,inhibition,Sus scrofa [4],inactive
O=c1c(O[C@@H]2O[C@H](CO)[C@H](O)[C@H](O)[C@H]2O)c(-c2ccc(O)c(O)c2)oc2cc(O)cc(O)c12 [HYPEROSIDE],IC50,[5],1.42 µM
same,IC50,[6],1.32 µM
same,Activity,[7],inactive
same,IC50,[8],0.9 µM
same,IC50,[3],1.63 µM
same,IC50,[9],0.65 µM
same,IC50,[10],1.02 µM
same,IC50,[11],1.42 µM
same,IC50,[12],1.47 µM
same,IC50,[13],1.36 µM
same,inhibition,Sus scrofa [14],inactive
same,IC50,[15],1.42 µM
O=c1c(O)c(-c2cc(O)c(O)c(O)c2)oc2cc(O)cc(O)c12 [MYRICETIN],IC50,[3],264 µM
same,IC50,[16],173 µM
O=c1cc(-c2ccc(O)cc2)oc2c([C@@H]3O[C@H](CO)[C@@H](O)[C@H](O)[C@H]3O)c(O)cc(O)c12 [VITEXIN],Activity,[7],inactive
same,IC50,[3],190 µM
same,IC50,[16],109 µM
